Measurements from article PMC4789169 (Bioorganic & medicinal chemistry, 2016).
Read-outs that look alike come from different tables or passages of the source.

How the values were obtained:
Colon HCT-116 = details: read-out: Cytotoxicity (GI50, μM) Colon HCT-116; NCI-60; cited from earlier work
Renal SN12C = details: read-out: Cytotoxicity (GI50, μM) Renal SN12C; NCI-60; cited from earlier work
recombinant Top1 [1] = target: T1, recombinant Top1 (Homo sapiens, UniProt P11387); design: key to the marks not given beside the values; details: score relative to 1 μM camptothecin (1); cited from earlier work
T1 sequence (P11387 1-765): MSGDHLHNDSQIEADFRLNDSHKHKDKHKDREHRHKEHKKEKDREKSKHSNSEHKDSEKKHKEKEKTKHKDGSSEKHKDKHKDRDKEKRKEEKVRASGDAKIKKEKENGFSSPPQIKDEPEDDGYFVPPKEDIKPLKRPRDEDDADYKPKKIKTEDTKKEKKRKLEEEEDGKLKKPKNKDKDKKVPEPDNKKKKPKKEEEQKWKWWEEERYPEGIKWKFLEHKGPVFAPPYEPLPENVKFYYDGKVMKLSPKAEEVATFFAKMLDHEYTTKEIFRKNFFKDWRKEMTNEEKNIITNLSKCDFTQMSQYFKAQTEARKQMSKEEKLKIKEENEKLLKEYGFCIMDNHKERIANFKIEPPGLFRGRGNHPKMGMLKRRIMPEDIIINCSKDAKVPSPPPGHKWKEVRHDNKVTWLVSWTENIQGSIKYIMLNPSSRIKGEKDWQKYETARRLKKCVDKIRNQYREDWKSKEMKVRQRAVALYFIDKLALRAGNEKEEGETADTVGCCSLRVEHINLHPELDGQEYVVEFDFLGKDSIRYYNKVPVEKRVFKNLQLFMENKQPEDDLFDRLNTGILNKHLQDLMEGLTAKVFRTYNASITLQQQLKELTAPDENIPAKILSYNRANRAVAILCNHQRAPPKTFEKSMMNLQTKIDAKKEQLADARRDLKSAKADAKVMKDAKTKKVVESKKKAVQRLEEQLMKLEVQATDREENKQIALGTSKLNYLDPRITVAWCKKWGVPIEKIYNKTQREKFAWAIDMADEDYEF

Melanoma UACC-62 = details: read-out: Cytotoxicity (GI50, μM) Melanoma UACC-62; NCI-60; cited from earlier work
CNS SF-539 = details: read-out: Cytotoxicity (GI50, μM) CNS SF-539; NCI-60; cited from earlier work
Lung HOP-62 = details: read-out: Cytotoxicity (GI50, μM) Lung HOP-62; NCI-60; cited from earlier work
Ovarian OVCAR-3 = details: read-out: Cytotoxicity (GI50, μM) Ovarian OVCAR-3; NCI-60; cited from earlier work
Prostate DU-145 = details: read-out: Cytotoxicity (GI50, μM) Prostate DU-145; NCI-60; cited from earlier work
[2] = cited from earlier work
recombinant Top1 [3] = target: T1, recombinant Top1; experiment: Top1-mediated DNA cleavage assay; format: biochemical; details: for Top1 Cleavage: score relative to 1 μM camptothecin (1), tested at 0.1, 1, 10, 100 μM
[4] = tested on: all 60 cell lines (NCI-60 human tumor cell line screen); experiment: NCI-60 GI50 mean graph midpoint; format: cell-based; details: read-out: Cytotoxicity (GI50, μM) MGM
Summary of the method: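 Compounds were first screened at a single 10 μM dose across NCI-60 lines. Those with low enough averaged growth percent advanced to a five-concentration assay (10⁻⁸–10⁻⁴ M). […] Values beyond the range were recorded as the minimum or maximum tested concentration. MGM is the average GI50 over all 60 lines.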

COc1cc2c3c(n(CCCN4CCOCC4)c(=O)c2cc1OC)-c1cc2c(cc1C3=O)OCO2 [Compound 4, indotecan]
GI50 (Colon HCT-116): 1.15 µM | GI50 (Renal SN12C): 0.813 µM | Top1 Cleavage (recombinant Top1 [1]): ++++ | GI50 (Melanoma UACC-62): 0.03 µM | GI50 (CNS SF-539): 0.04 µM | GI50 (Lung HOP-62): 1.78 µM | GI50 (Ovarian OVCAR-3): 74.1 µM | GI50 (Prostate DU-145): 0.155 µM

COc1cc2c3c(n(CCCn4ccnc4)c(=O)c2cc1OC)-c1cc2c(cc1C3=O)OCO2 [Compound 5, indimitecan]
GI50 (Colon HCT-116): < 0.01 µM | GI50 (Renal SN12C): < 0.01 µM | Top1 Cleavage (recombinant Top1 [1]): ++++ | GI50 (Melanoma UACC-62): < 0.01 µM | GI50 (CNS SF-539): 0.037 µM | GI50 (Lung HOP-62): < 0.01 µM | Metabolism in the presence of human liver microsomes [2]: oxidative demethylation of the 2-methoxy group | GI50 (Ovarian OVCAR-3): 0.085 µM | GI50 (Prostate DU-145): < 0.01 µM

COc1cc2c3c(n(CCCNCCO)c(=O)c2cc1OC)-c1cc2c(cc1C3=O)OCO2 [Compound 6, MJ-III-65]
Top1 Cleavage (recombinant Top1 [1]): ++++ | GI50 (Melanoma UACC-62): 0.03 µM | GI50 (Prostate DU-145): 0.02 µM

O=C1c2cc3c(cc2-c2c1c1ccc(F)cc1c(=O)n2C[C@H](O)CO)OCO3 [Compound 21, (S)-3-Fluoro-6-(2,3-dihydroxypropyl)-8,9-methylenedioxy-5H-indeno[1,2-c]isoquinoline-5,11(6H)-dione]
Top1 Cleavage (recombinant Top1 [3]): ++++

O=C1c2cc3c(cc2-c2c1c1ccc(Cl)cc1c(=O)n2C[C@H](O)CO)OCO3 [Compound 22, (S)-3-Chloro-6-(2,3-dihydroxypropyl)-8,9-methylenedioxy-5H-indeno[1,2-c]isoquinoline-5,11(6H)-dione]
Top1 Cleavage (recombinant Top1 [3]): ++ (++, between 50 and 75% activity)

O=C1c2cc3c(cc2-c2c1c1ccc(F)cc1c(=O)n2C[C@H](O)[C@@H](O)[C@H](O)CO)OCO3 [Compound 23, (2′S,3′R,4′R)-3-Fluoro-5,6-dihydro-6-(2′,3′,4′,5′-tetrahydroxypentyl)-8,9-methylenedioxy-5,11-dioxo-11H-indeno[1,2-c]isoquinoline]
Top1 Cleavage (recombinant Top1 [3]): ++ (++, between 50 and 75% activity)

O=C1c2cc3c(cc2-c2c1c1ccc(Cl)cc1c(=O)n2C[C@H](O)[C@H](O)[C@H](O)CO)OCO3 [Compound 24, (2′S,3′S,4′R)-3-Chloro-5,6-dihydro-6-(2′,3′,4′,5′-tetrahydroxypentyl)-8,9-methylenedioxy-5,11-dioxo-11H-indeno[1,2-c]isoquinoline]
Top1 Cleavage (recombinant Top1 [3]): + (+, between 20 and 50% activity)

O=C1c2cc3c(cc2-c2c1c1ccc(F)cc1c(=O)n2CCCn1ccnc1)OCO3 [Compound 25, 3-Fluoro-6-(3-(1H-imidazol-1-yl)propyl)-8,9-methylenedioxy-5,11-dioxo-11H-indeno[1,2-c]isoquinoline]
Top1 suppression activity (recombinant Top1 [3]; high drug concentration (100 μM), band density at several cleavage sites decreases): suppress Top1-mediated DNA cleavage | Top1 Cleavage (recombinant Top1 [3]): +++ (+++, between 75 and 95% activity) | GI50 [4]: ≤ 0.011 µM

O=C1c2cc3c(cc2-c2c1c1ccc(Cl)cc1c(=O)n2CCCn1ccnc1)OCO3 [Compound 26, 3-Chloro-6-(3-(1H-imidazol-1-yl)propyl)-8,9-methylenedioxy-5,11-dioxo-11H-indeno[1,2-c]isoquinoline]
Top1 Cleavage (recombinant Top1 [3]): ++ (++, between 50 and 75% activity)

O=C(O)C(F)(F)F.O=C1c2cc3c(cc2-c2c1c1ccc(F)cc1c(=O)n2CCCN1CCOCC1)OCO3 [Compound 27, 3-Fluoro-5,6-dihydro-6-(3-morpholinopropyl)-8,9-methylenedioxy-5,11-dioxo-11H-indeno[1,2-c]isoquinoline Trifluoroacetate]
Top1 Cleavage (recombinant Top1 [3]): + (+, between 20 and 50% activity)

O=C(O)C(F)(F)F.O=C1c2cc3c(cc2-c2c1c1ccc(Cl)cc1c(=O)n2CCCN1CCOCC1)OCO3 [Compound 28, 3-Chloro-5,6-dihydro-6-(3-morpholinopropyl)-8,9-methylenedioxy-5,11-dioxo-11H-indeno[1,2-c]isoquinoline Trifluoroacetate]
Top1 Cleavage (recombinant Top1 [3]): + (+, between 20 and 50% activity)

O=C1c2cc3c(cc2-c2c1c1cc(F)c(F)cc1c(=O)n2C[C@H](O)CO)OCO3 [Compound 37, (S)-2,3-Difluoro-6-(2,3-dihydroxypropyl)-8,9-methylenedioxy-5,11-dioxo-11H-indeno[1,2-c]isoquinoline]
Top1 Cleavage (recombinant Top1 [3]): ++ (++, between 50 and 75% activity)

O=C1c2cc3c(cc2-c2c1c1cc(F)c(F)cc1c(=O)n2CCCn1ccnc1)OCO3 [Compound 38, 2,3-Difluoro-6-(3-(1H-imidazol-1-yl)propyl)-8,9-methylenedioxy-5,11-dioxo-11H-indeno[1,2-c]isoquinoline]
Top1 Cleavage (recombinant Top1 [3]): + (+, between 20 and 50% activity) | GI50 [4]: 0.03 µM

O=C1c2cc3c(cc2-c2c1c1cc(Cl)c(Cl)cc1c(=O)n2C[C@H](O)CO)OCO3 [Compound 45, (S)-2,3-Dichloro-6-(2,3-dihydroxypropyl)-8,9-methylenedioxy-5,11-dioxo-11H-indeno[1,2-c]isoquinoline]
Top1 Cleavage (recombinant Top1 [3]): ++ (++, between 50 and 75% activity)

O=C1c2cc3c(cc2-c2c1c1cc(Cl)c(Cl)cc1c(=O)n2CCCn1ccnc1)OCO3 [Compound 46, 2,3-Dichloro-6-(3-(1H-imidazol-1-yl)propyl)-8,9-methylenedioxy-5,11-dioxo-11H-indeno[1,2-c]isoquinoline]
Top1 Cleavage (recombinant Top1 [3]): + (+, between 20 and 50% activity)
